Compound activity as filed in PubChem BioAssay.
Sampled rows, rich in hits. Any-hit rate of the full collection: about 1.7%.
GALR2 agonist = GALR2 receptor agonists, primary screen, cell-based. actives 0.48% (n = 140,000). activation, % (no concentration beside the values). AID 803, 2007. GALR2-expressing cells, agonist activation read-out; in the data active means activation above about 5%, passing the limit was not always enough;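 further: 0% = vehicle buffer wells and 100% = reference agonist at full effect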
S1P2 blocker = human S1P2 receptor antagonists, primary screen, cell-based; Sphingosine 1-phosphate receptor 2 (Homo sapiens), O95136; cell-based S1P2 antagonist assay, inhibition at 5 uM; inhibition, % at 5 µM; actives 0.21% (n = 97,000); AID 736, 2007; in the data active means inhibition above about 45%;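 further: CRE beta-lactamase reporter cells expressing human S1P2 stimulated with S1P; 0% = agonist at EC80 alone and 100% = agonist plus reference antagonist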
EphB4 ephrin blk = EphB4-ephrin-B2 interaction antagonists, primary screen, biochemical, TNYL-RAW peptide probe, fluorescence polarization. Ephrin type-B receptor 4 (Homo sapiens), P54760. EphB4 LBD / TNYL-RAW-Alexa532 peptide. inhibition, % at 7 µM. actives 0.15% (n = 97,000);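 active means inhibition above the screen-wide mean inhibition plus 3 SD, cut at about 15% in these data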;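 further: 0% = DMSO wells and 100% = excess unlabeled TNYL-RAW peptide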
Target sequence (P54760 whole entry, looked up, the tested form may be a part): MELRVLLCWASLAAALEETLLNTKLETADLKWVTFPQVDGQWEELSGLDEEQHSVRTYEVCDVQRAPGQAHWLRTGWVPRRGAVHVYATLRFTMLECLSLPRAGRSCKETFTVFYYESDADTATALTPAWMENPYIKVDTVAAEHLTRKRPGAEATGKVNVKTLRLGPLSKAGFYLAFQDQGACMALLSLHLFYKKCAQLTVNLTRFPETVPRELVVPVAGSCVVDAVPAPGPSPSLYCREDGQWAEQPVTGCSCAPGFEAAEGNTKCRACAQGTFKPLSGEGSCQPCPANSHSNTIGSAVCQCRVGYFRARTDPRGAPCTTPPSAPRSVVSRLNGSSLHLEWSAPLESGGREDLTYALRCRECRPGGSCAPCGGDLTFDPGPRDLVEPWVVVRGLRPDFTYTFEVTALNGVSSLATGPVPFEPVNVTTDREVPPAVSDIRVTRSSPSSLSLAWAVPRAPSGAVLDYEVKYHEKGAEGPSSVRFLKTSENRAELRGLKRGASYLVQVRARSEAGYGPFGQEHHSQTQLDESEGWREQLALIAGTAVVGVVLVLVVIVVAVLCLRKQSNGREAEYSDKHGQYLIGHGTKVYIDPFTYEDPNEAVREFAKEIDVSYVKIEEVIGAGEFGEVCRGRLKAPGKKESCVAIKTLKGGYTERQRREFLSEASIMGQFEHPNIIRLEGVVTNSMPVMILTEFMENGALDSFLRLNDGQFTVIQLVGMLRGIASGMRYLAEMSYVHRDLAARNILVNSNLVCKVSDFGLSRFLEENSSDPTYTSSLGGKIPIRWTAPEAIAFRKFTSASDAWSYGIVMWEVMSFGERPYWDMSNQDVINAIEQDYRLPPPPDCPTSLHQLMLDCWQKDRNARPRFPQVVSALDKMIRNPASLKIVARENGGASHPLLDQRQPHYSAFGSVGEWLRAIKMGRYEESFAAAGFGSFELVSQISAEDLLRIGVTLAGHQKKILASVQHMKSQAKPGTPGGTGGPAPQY
Rev-RRE block = HIV-1 Rev-RRE binding inhibitors, primary screen, biochemical, FRET, protein-RNA interaction; inhibition, % at 8 µM; actives 0.79% (n = 97,000); P05866; Rev peptide-RRE RNA binding; AID 704, 2007;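 active means inhibition above the screen-wide mean plus 3 SD, cut at about 35% in these data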;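 further: 0% = median DMSO wells and 100% = median Neomycin B control wells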
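Material: labelled RRE RNA duplex and labelled Rev peptide / Buffer or medium: HEPES pH 7.5 salt buffer with EDTA / Compound dosing: single point, 8 µM final nominal compound concentration / Benchmarks: DMSO low control, neomycin B high control / Timing: 5 min preincubation and 15 min binding, 25 °C / Technique: FRET fluorescence readout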
GALR2 antag = GALR2 antagonists in receptor-expressing cells, primary screen | Galanin receptor type 2 (Homo sapiens), O43603 | antagonist mode | inhibition, % at 4 µM | actives 0.39% (n = 140,000); in the data active means inhibition above about 27%;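 further: cells stimulated with galanin 1-16 at roughly its EC80; 0% = agonist challenge control and 100% = basal control without agonist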
S1P2 ag = S1P2 receptor agonists, primary screen, cell-based | AID 729, 2007 | activation, % at 4.5 µM | actives 0.46% (n = 97,000) | Sphingosine 1-phosphate receptor 2 (Homo sapiens), O95136 | S1P2-expressing cell line, agonist reporter read-out; in the data active means activation above about 16%;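 further: 0% = vehicle low control and 100% = maximal reference agonist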
* marks the source's active call; other numbers are inactive results; / = no result shown; [ ] = dose if it differs, or a comment.

SMILES	GALR2 agonist	S1P2 blocker	EphB4 ephrin blk	Rev-RRE block	GALR2 antag	S1P2 ag
C=CCNc1ncnc2c1[nH]c1ccccc12	-2	-5	-6	3	24	-2
Cc1c(NC(=O)CSc2nnc3sc4ccccc4n23)c(=O)n(-c2ccccc2)n1C	0	22	3	7	3	-5
COc1ccc(/C=C(\C#N)c2nc3ccc(C)cc3[nH]2)cc1Oc1ccc(C(F)(F)F)cc1[N+](=O)[O-]	-1	-2	1	23	-11	-5
O=C(OCC(=O)c1cccs1)c1ccccc1	0	/	/	/	-1	/
O=[N+]([O-])c1ccc(N2N=C(c3ccco3)CC2c2ccccc2)cc1 (stereo not drawn)	3	-5	-3	76*[fluorescence artefact?]	10	-6
Cc1ccc(NS(=O)(=O)c2cccc(C(=O)NCCc3c[nH]c4ccccc34)c2)c(C)c1	-1	/	/	/	6	/
CC1CCN(C(=O)c2ccc(SCc3ccccc3F)c([N+](=O)[O-])c2)CC1	-1	/	/	/	-7	/
COc1cccc(OC)c1C(=O)OCC(=O)Nc1ccc(OC(F)(F)F)cc1	-3	-3	4	9	7	-3
CC(Sc1nc2cc(Cl)ccc2s1)C(=O)Nc1cccc(S(=O)(=O)N2CCOCC2)c1 (stereo not drawn)	-1	/	/	/	15	/
c1cc(CNc2ccc3c(c2)OCO3)ccn1	-1	6	3	10	-1	-3
Cc1cc(/C=C2/SC(=S)N(c3cccc(C(F)(F)F)c3)C2=O)c(C)n1-c1cccnc1	-3	82*	4	44*	35*	-5
O=S(=O)(Nc1nc2ccccc2nc1N1CCc2ccccc2C1)c1ccc(Cl)cc1	-2	/	/	/	5	/
CC(C)CN(C(=O)CSc1nncs1)c1c(N)n(CC(C)C)c(=O)[nH]c1=O	-1	-2	1	-5	-9	-3
COc1ccc2c(CSc3nc4nc(C)cc(C)n4n3)cc(=O)oc2c1	1	-25	1	4	-24	17*
CCN1CCN(c2nc(N)c([N+](=O)[O-])c(Nc3cccc(C)c3)n2)CC1	1	/	/	/	-1	/
CCOC(=O)C1=C(O)/C(=C/c2cn(CC(=O)NCC3CCCO3)c3ccccc23)SC1=Nc1ccc(C)cc1 (stereo not drawn)	1	3	0	41*	34*	-5
COc1ccc2nc(SCc3nc(N)nc(Nc4ccccc4)n3)[nH]c2c1	0	0	-2	2	1	17*
O=C(NCc1ccccc1Cl)c1cccc(C(F)(F)F)c1	0	/	/	/	-14	/
CCOC(=O)c1ccc(NCn2c(=O)oc3ccccc32)cc1	0	16	-9	55*	10	-3
CCOc1ccc(-c2nn(-c3ccccc3)cc2/C=C2\SC(=S)N(Cc3ccco3)C2=O)cc1	-1	/	/	/	-1	/
O=c1cc(-c2c(F)c(F)c(F)c(F)c2F)oc2c(F)c(F)c(F)c(F)c12	-1	/	/	/	69*	/
COc1ccc(C(=O)Nc2ccc(-c3ccc(NC(=O)c4ccc(OC)cc4)c(OC)c3)cc2OC)cc1	6.2*	/	/	/	-2	/
COc1ccc2c(Cl)c(C(=O)NCCCn3ccnc3)sc2c1	-2	-13	3	7	12	1
CCNc1nc2[nH]c(=O)c3c(c2s1)OC(N)=C(C#N)C3c1ccc(C)cc1 (stereo not drawn)	-2	6	0	86*[fluorescence artefact?]	0	-4
CC(C)OC(=O)c1cc2ccccc2[nH]1	-2	-23	-5	1	0	-5
CCS(=O)(=O)N1CCC(C(=O)NCCc2ccccc2)CC1	-1	8	-11	4	-1	-1
O=C(C#Cc1cccc([N+](=O)[O-])c1)c1ccccc1	-3	75*	4	6	25	-10
